# PubChem BioAssay AID1257 (The Scripps Research Institute Molecular Screening Center, 2008)
# The other results are listed elsewhere or left out. Values without a mark were called inactive.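 How the source made its calls: active means mean inhibition of triplicate wells above the hit cutoff set in the primary screen (cut at about 17% in these data); inactive means the rest.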
# Biological target: Neuropeptide Y receptor type 2 (Homo sapiens) (UniProt P49146)
# Assay: NPY-Y2 receptor antagonists, retest of hits, confirmation, HEK293-CNG cells, membrane potential fluorescence, triplicate (AID 1257);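 further: 0% = DMSO with NPY challenge and 100% = BIIE0246 high control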
# Conditions: HEK293 NPY-Y2 CNG channel, at 2.8 µM, hits give high values
# Outline: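 System – HEK293 cells expressing NPY-Y2 receptor and CNG channel · Also added – NPY 8 nM plus isoproterenol 1 µM, Ro 20-1724 25 µM · Compound dosing – single nominal compound dose of 2.8 µM · Incubation – 60 min NPY incubation, room temperature · Technique – voltage-sensitive dye fluorescence · Measure – 30-min to baseline fluorescence ratio, control-normalized · Repeats – three replicates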
# Sequence of Neuropeptide Y receptor type 2 (Homo sapiens) (P49146 whole entry, looked up): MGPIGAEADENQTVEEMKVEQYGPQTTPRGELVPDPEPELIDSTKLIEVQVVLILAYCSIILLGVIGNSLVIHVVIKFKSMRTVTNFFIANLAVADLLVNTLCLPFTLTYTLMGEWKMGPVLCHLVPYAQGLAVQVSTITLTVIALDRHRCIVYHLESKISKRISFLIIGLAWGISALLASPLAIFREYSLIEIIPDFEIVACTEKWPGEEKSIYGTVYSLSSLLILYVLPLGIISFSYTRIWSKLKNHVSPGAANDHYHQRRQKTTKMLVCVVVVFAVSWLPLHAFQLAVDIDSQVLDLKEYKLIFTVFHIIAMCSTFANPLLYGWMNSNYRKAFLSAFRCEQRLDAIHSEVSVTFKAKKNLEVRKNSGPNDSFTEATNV
smiles,measurement,value
O=C(COC(=O)c1ccccc1)Nc1ccc(Cl)cc1C(=O)c1ccccc1,inhibition,15.9%
